Laboratory results as given in ChEMBL document CHEMBL1131145, “Halogenated chalcones with high-affinity binding to P-glycoprotein: potential modulators of multidrug resistance” (J Med Chem, 1998).

What was measured:
[1] = The maximal fluorescence quenching was determined using the Grafit program.
Summary of the method: (§1)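 Tryptophan fluorescence excited at 295 nm, emission scanned 310–380 nm and integrated after buffer Raman subtraction. Chalcone titrated in successive additions up to 20 µM. Quenching corrected for inner-filter effect using N-acetyltryptophanamide. KD and ΔFmax obtained by curve fitting.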

[2] = The dissociation constant was measured as binding affinity to P-Glycoprotein C-terminal cytosolic domain using the grafit program.; summary of the method: as §1

SMILES | maximal fluorescence quenching [1] | Kd [2]
COc1ccc(/C=C/C(=O)c2c(O)cc(O)cc2O)cc1 [4-METHOXYL-2',4',6'-TRIHYDROXYCHALCONE] | 85.5% | 2.3 µM
O=C(/C=C/c1ccccc1)c1c(O)cc(O)cc1O [2',4',6-TRIHYDROXYCHALCONE] | 87.8% | 
O=C(/C=C/c1ccc(Br)cc1)c1c(O)cc(O)cc1O [4-BROMO-2',4',6'-TRIHYDROXYCHALCONE] | 88.7% | 0.57 µM

The remaining lines, values ahead:

maximal fluorescence quenching [1] | Kd [2] | SMILES
86.8% | 4.8 µM | O=C(/C=C/c1ccc(O)cc1)c1c(O)cc(O)cc1O [4,2',4',6'-TETRAHYDROXYCHALCONE]
88.1% | 3.6 µM | O=C(/C=C/c1ccc(F)cc1)c1c(O)cc(O)cc1O [4-FLUORO-2',4',6'-TRIHYDROXYCHALCONE]
80.1% | 1.3 µM | O=C(/C=C/c1ccc(Cl)cc1)c1c(O)cc(O)cc1O [4-CHLORO-2',4',6'-TRIHYDROXYCHALCONE]
86.6% | 0.25 µM | O=C(/C=C/c1ccc(I)cc1)c1c(O)cc(O)cc1O
